Published values gathered from unrelated publications.
PAK5: Serine/threonine-protein kinase PAK 5 (PAK5, Homo sapiens, UniProt Q9P286)

Structure (SMILES) | target | test | system | conditions | endpoint | result
C#Cc1n[nH]c2c(-c3cn([C@@H](C)c4ccccn4)c(=O)[nH]c3=O)cc(F)cc12 | PAK5 | enzyme activity, inhibitor | – | 0.1 µM | inhibition | 5.1%
Nc1ncc(-c2nc(N3CCOCC3)nc(N3CCOCC3)n2)c(C(F)F)n1 | Serine/threonine-protein kinase RIO2 (RIOK2, Homo sapiens, UniProt Q9BVS4) | binding, competition with immobilised ligand | – | 10 µM | remaining binding | 51%
O=C(Nc1cccnn1)N1CCN([C@@H]2CCOc3cc(C(F)(F)F)ccc32)CC1 | Apelin receptor (APLNR, Homo sapiens, UniProt P35414) | ligand displacement | – | 20 µM | inhibition | -1%
Cn1cc(-c2cc(F)cc(N3CCn4c(cc5c4CCCC5)C3=O)c2CO)cc(Nc2ccc(N3CCN(C4COC4)CC3)cn2)c1=O | Phosphatidylinositol 4-phosphate 3-kinase C2 domain-containing subunit alpha (PIK3C2A, Homo sapiens, UniProt O00443) | enzyme activity, inhibitor | – | 0.1 µM | inhibition | -2%
CCN(CC)CCCC[C@H](NC(=O)[C@H](CC(C)C)NC(=O)[C@H](C)NC(=O)[C@H](Cc1ccccc1)NC(=O)c1ccc(C(C)(C)C)cc1)C(=O)N[C@@H](CO)C(=O)OC | Nociceptin receptor (OPRL1, Homo sapiens, UniProt P41146) | ligand displacement, radioligand | – | 10 µM | remaining binding | 76.8%
COc1cc(Nc2ncc(F)c(Nc3ccc4c(n3)NC(=O)C(C)(C)O4)n2)cc(OC)c1OC | Serine/threonine-protein kinase TAO2 (TAOK2, Homo sapiens, UniProt Q9UL54) | binding | – | 10 µM | inhibition | 88%
Cc1nn(C)cc1-c1nc2c(N3CCN(Cc4ccc(Cl)cc4)CC3)c(Cl)cnc2[nH]1 | Rhodopsin kinase GRK1 (GRK1, Homo sapiens, UniProt Q15835) | binding, competition with immobilised ligand | – | 1 µM | remaining binding | 100%
Cn1cc(-c2cccc(N3CCc4c(sc5c4CC(C)(C)C5)C3=O)c2CO)cc(Nc2ccncn2)c1=O | Serine/threonine-protein kinase PAK 3 (PAK3, Homo sapiens, UniProt O75914) | enzyme activity, inhibitor | – | 1 µM | inhibition | -3%
COc1ncccc1-c1cnn2ccc(N3CCN(C(=O)OC(C)C)CC3)nc12 | Mitogen-activated protein kinase kinase kinase 13 (MAP3K13, Homo sapiens, UniProt O43283) | binding, competition with immobilised ligand | – | 1 µM | remaining binding | 98%
C#Cc1n[nH]c2c(-c3cn([C@@H](C)c4ccccc4)c(=O)[nH]c3=O)cc(F)cc12 | PAK5 | enzyme activity, inhibitor | – | 0.1 µM | inhibition | 4.5%
CCCCCc1cc(O)c2c(c1)OC(C)(CCC=C(C)C)C=C2 (centres unmarked) | Polyunsaturated fatty acid lipoxygenase ALOX12 (ALOX12, Homo sapiens, UniProt P18054) | enzyme activity in cells, inhibitor | PMNL | 10 µM | remaining activity | 122%
